{
  "source": "ChEMBL document CHEMBL4340522",
  "about": "“β-Carboline and N-hydroxycinnamamide hybrids as anticancer agents for drug-resistant hepatocellular carcinoma” (Eur J Med Chem, 2019)",
  "key": {"Bel7402/5-FU [1]": {"tested_on": "Bel7402/5-FU", "experiment": "Induction of autophagy in human Bel7402/5-FU cells assessed as down regulation of LC3-I levels at 2 to 5 uM incubated for 72 hrs by Western blot assay", "type": "functional, cell-based", "method_in_brief": "(§1)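 Bel7402/5-FU cells were seeded at 1.5×10^5/mL, grown 1 day, then treated for 72 h. Lysates (50 µg/lane) were run on 12% SDS-PAGE and transferred to nitrocellulose. Blots were blocked in 5% fat-free milk and probed with specific primary antibodies, then peroxidase secondary for 1 h. Chemiluminescent detection, quantified relative to β-actin; three separate experiments, mean ± SD.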"}, "Bel7402/5-FU [2]": {"tested_on": "Bel7402/5-FU", "experiment": "Potency index, ratio of SAHA IC50 to compound IC50 for antiproliferative activity against human Bel7402/5-FU cells incubated for 48 hrs by MTT assay", "type": "functional"}, "Bel7402/5-FU [3]": {"tested_on": "Bel7402/5-FU", "experiment": "Induction of apoptosis in human Bel7402/5-FU cells assessed as early apoptotic cells at 5.0 uM incubated for 72 hrs by […] based flow cytometry (reference value: 3.60%)", "type": "functional"}, "Bel7402/5-FU [4]": {"tested_on": "Bel7402/5-FU", "experiment": "Induction of apoptosis in human Bel7402/5-FU cells assessed as necrotic cells at 2.0 uM incubated for 72 hrs by […] based flow cytometry (reference value: 2.27%)", "type": "functional"}, "Bel-7402": {"tested_on": "Bel-7402", "experiment": "Potency index, ratio of 5-FU IC50 to compound IC50 for antiproliferative activity against human Bel7402 cells incubated for 48 hrs by MTT assay", "type": "functional"}, "Histone deacetylase 1": {"molecular_target": "Histone deacetylase 1 (Homo sapiens, UniProt Q13547)", "sequence (Q13547 whole entry)": "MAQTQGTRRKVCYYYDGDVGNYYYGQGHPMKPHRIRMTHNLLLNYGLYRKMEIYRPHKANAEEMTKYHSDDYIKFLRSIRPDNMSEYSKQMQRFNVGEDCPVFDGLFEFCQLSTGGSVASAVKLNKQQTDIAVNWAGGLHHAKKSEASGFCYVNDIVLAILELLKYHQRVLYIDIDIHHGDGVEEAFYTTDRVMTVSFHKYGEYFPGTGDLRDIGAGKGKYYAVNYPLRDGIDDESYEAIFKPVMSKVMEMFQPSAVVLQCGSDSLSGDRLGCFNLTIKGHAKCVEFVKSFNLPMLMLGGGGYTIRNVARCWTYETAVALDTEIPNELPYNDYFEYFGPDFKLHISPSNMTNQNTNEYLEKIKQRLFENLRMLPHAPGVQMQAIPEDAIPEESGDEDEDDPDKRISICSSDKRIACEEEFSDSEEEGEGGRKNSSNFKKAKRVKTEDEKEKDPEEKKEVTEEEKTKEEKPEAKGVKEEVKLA", "experiment": "Inhibition of HDAC1 in human Bel7402/5-FU cells assessed as up regulation of Ac-H3 expression at 0.8 to 5.0 uM incubated for 72 hrs by Western blot assay", "type": "cell-based", "method_in_brief": "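Bel7402/5-FU cells were seeded at 1.5×10^5/mL, grown 1 day, then exposed to 0.8, 2.0 or 5.0 µM or vehicle for 72 h. Lysates (50 µg/lane) were separated by 12% SDS-PAGE and blotted to nitrocellulose, with milk blocking. Probed for Ac-H3, Ac-H4 and Ac-α-tubulin, chemiluminescent detection. Densitometry relative to β-actin; three experiments, mean ± SD.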"}, "Bel7402/5-FU [5]": {"tested_on": "Bel7402/5-FU", "experiment": "Induction of apoptosis in human Bel7402/5-FU cells assessed as increase in cleaved caspase-3 levels at 2.0 to 5.0 uM incubated for 72 hrs by Western blot assay relative to SAHA", "type": "functional, cell-based", "method_in_brief": "as §1"}},
  "note": "Calls of active or inactive are those of the source. The rule behind the calls is not given here.",
  "data": [
    {"smiles": "COc1cc(-c2nc(NCc3cccc(/C=C/C(=O)NO)c3)cc3c2[nH]c2ccccc23)cc(OC)c1OC", "values": [
      {"measurement": "Activity", "setting": "Bel7402/5-FU [1]", "result": "Active"},
      {"measurement": "Ratio IC50", "setting": "Bel7402/5-FU [2]", "result": "5 - 6"},
      {"measurement": "Activity", "setting": "Bel7402/5-FU [3]", "result": 31.24, "unit": "%"},
      {"measurement": "Activity", "setting": "Bel7402/5-FU [4]", "result": 5.95, "unit": "%"},
      {"measurement": "Ratio IC50", "setting": "Bel-7402", "result": "18 - 30"},
      {"measurement": "inhibition", "setting": "Histone deacetylase 1", "result": "Active"},
      {"measurement": "Activity", "setting": "Bel7402/5-FU [5]", "result": "Active"}
    ]}
  ]
}
